CXCR6 inh: CXCR6 (human) receptor inhibition; O00574; CHO-K1 PathHunter CXCR6 beta-arrestin, luminescence; inhibition, % at 20 µM; 0.36% of 360,000 active; in the data active means inhibition above about 34%, passing the limit was not always enough;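 further: antagonist mode with CXCL16 agonist at 10 nM final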
Target sequence (O00574 whole entry, looked up): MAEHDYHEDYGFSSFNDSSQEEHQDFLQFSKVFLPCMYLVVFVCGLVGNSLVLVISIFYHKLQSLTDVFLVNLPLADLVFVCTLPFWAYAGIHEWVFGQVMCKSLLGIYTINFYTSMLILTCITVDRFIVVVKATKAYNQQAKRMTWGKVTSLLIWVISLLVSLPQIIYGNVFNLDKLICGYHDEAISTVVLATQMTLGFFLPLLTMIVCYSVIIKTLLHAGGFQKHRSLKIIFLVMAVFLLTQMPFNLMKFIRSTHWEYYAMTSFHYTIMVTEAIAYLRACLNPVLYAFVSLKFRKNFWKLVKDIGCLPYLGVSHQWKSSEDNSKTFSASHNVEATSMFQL
EBI2 antag: blocks human EBI2 receptor beta-arrestin signaling. inhibition, % at 5 µM. EBI2 beta-arrestin recruitment, luminescence, 7a,25-OHC stimulated. 0.81% of 360,000 active. AID 651636. P32249; in the data active means inhibition above about 38%;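 further: enzyme fragment complementation signal reports receptor beta-arrestin coupling in cells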
m5-HT2A agonist: mouse HTR2A agonism via beta-arrestin recruitment | P35363 | CHO-K1 mHTR2A beta-arrestin complementation, luminescence; percent of 30 µM serotonin response | AID 624169 | activation, % at 7.6 µM | 0.66% of 360,000 active;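 active means activation above a run cutoff, the mean activation of all tested compounds plus 3 SD, cut at about 14% in these data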
APJ antag: APJ receptor antagonism; 0.32% of 330,000 active; P35414; CHO-K1 APJ beta-arrestin complementation, luminescence; AID 2521; inhibition, % at 20 µM;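 active means inhibition above about 40% at 20 µM, limit read from the data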;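 further: cells challenged with 10 nM apelin-13 agonist together with compound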
APJ agonist: agonists of human APJ apelin receptor. AID 2520. activation, % at 20 µM. CHO-K1 APJ PathHunter beta-arrestin, luminescence; 0% DMSO wells, 100% apelin. 0.11% of 330,000 active;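 active means activation more than six SD over the plate average, tested at 20 µM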
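Assay system: engineered CHO-K1 APJ arrestin reporter cells; Amount: 1000 CHO-K1 reporter cells seeded per well; Dosing: one dose, 20 µM compound, 1% DMSO; Times: compound stimulation 90 min at 25 °C, detection 60 min; Measured by: luminescent beta-gal fragment complementation, chemiluminescent substrate; Read-out: APJ–arrestin association signal; Controls: DMSO vs Apelin-13 10 nM.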
CCR6 antag: antagonists of human CCR6 receptor. P51684. CHO-K1 CCR6 PathHunter beta-arrestin, luminescence, CCL20-stimulated. inhibition, % at 20 µM. 0.49% of 340,000 active. AID 493098;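 active means compounds whose inhibition of the agonist-driven luminescence signal at 20 µM reaches about 50%, limit read from the data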;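 further: cells stimulated with CCL20 at 14 nM final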
EBI2 antag conf: confirmation of human EBI2 receptor antagonists; shares compounds with EBI2 antag; EBI2 beta-arrestin luminescence, 7a,25-OHC antagonism; 29% of 2,400 active; inhibition, % at 5 µM; AID 651997;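 active means inhibition of at least 50%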
EBI2 agonist: activates EBI2, counter-screen for EBI2 antagonists. shares compounds with EBI2 antag. EBI2-expressing cells, agonist mode, luminescence, 60 min; 0% vehicle, 100% 7α,25-dihydroxycholesterol control. activation, % at 5 µM. 2,400 tested, under 10 active. AID 652000;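 active means activation of at least 50%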
bGal cs: counter-screen for EBI2 antagonists: E. coli beta-galactosidase inhibition; shares compounds with EBI2 antag; AID 652176; 1% of 2,400 active; purified beta-galactosidase, luminescent Galacton Star, 15 min; inhibition, % at 5 µM;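 active means replicate-average signal at least 3 plate SD below neutral wells, shown as high inhibition, flagging enzyme-inhibiting false positives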;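 further: higher means stronger loss of beta-gal luminescence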
Each line names hits and unclear results; the compound was inactive in the other large screens (follow-up assays come after a bar, where shown). Hits are enriched below; roughly 2.1% of the tested compounds scored in any of these assays.

CCc1nc2c(OCc3cc(Cl)cc(Cl)c3)cccn2c1N(C)C(=O)Nc1ccccc1OC	none (no result: APJ antag, APJ agonist, CCR6 antag)
COc1ccc(-c2cc3nc(-c4ccccc4)cc(N4CCN(C(C)=O)CC4)n3n2)cc1	EBI2 antag 46 (no result: APJ antag, APJ agonist, CCR6 antag) | EBI2 antag conf inactive | EBI2 agonist inactive | bGal cs inactive
CC(C)CNc1ncnc2c1ncn2[C@H]1CN(CCc2ccccc2)C[C@@H](CO)O1	none (no result: APJ antag, APJ agonist, CCR6 antag)
CN(C)c1ccc(-c2noc(C3CCN(C(=O)Nc4ccc(Cl)cc4)CC3)n2)cc1	EBI2 antag 81.9 | EBI2 antag conf 57.4 | EBI2 agonist inactive | bGal cs inactive
Cc1ccc(NC(=O)NCCSc2ccc(C)cc2)cc1	none
O=C(COC(=O)c1c(F)cccc1Cl)NCC1CCCCC1	none
COc1ccccc1CC(=O)Nc1ccc(NC(=O)c2cccs2)cc1	none
CN(Cc1ccccc1)C(=O)COc1cc(Cl)ccc1Cl	none
O=C1/C(=C/c2ccc([N+](=O)[O-])cc2)C=C(c2ccccc2)N1c1ccccc1	none
N#Cc1ccccc1NC(=O)CSC1=Nc2ccccc2C2CC=NN12 (stereo unspecified)	none
Cc1nn(-c2ccccc2)c(C)c1/C=N/NC(=O)c1cc(-c2ccc(Cl)s2)[nH]n1	EBI2 antag 52.4 | EBI2 antag conf inactive | EBI2 agonist inactive | bGal cs inactive
COc1ccc(C(=O)CC(Nc2ccc([N+](=O)[O-])cc2)c2ccc(OC)cc2)cc1 (stereo unspecified)	none
O=C(COc1ccc2ccccc2c1)N1CCN(C(=O)c2ccco2)CC1	EBI2 antag 73 | EBI2 antag conf inactive | EBI2 agonist inactive | bGal cs inactive
CC1CCN(C2=NC(=O)/C(=C/c3cn(-c4ccccc4)nc3-c3cccc(S(=O)(=O)N(C)C)c3)S2)CC1	EBI2 antag 47.6 | EBI2 antag conf inactive | EBI2 agonist inactive | bGal cs inactive
CC(C)(C)c1ccc(NC(=O)Nc2ccc3ccccc3n2)cc1	none
Clc1ccc(OCc2nnnn2-c2ccccc2)cc1	EBI2 antag 78.6 | EBI2 antag conf 54.4 | EBI2 agonist inactive | bGal cs inactive
O=C(c1cc(-c2cccs2)on1)N1CCN(C(c2ccccc2)c2ccccc2)CC1	EBI2 antag 88 | EBI2 antag conf 84 | EBI2 agonist inactive | bGal cs inactive
Cc1ccc(C)c(Nc2c(F)c(F)c(F)c(F)c2C(=O)O)c1	none
CCOC(=O)C1CCN(C(=O)CSc2ccc(Br)cc2)CC1	EBI2 antag 83.7 | EBI2 antag conf 54.3 | EBI2 agonist inactive | bGal cs inactive
Cc1cccc(NC(=O)c2ccc(OC3CSC3)cc2)c1	EBI2 antag 55.4 | EBI2 antag conf inactive | EBI2 agonist inactive | bGal cs inactive
NC(=O)CSc1nnc(Cc2csc(Nc3ccc(F)cc3)n2)n1Cc1ccccc1	EBI2 antag 63 | EBI2 antag conf inactive | EBI2 agonist inactive | bGal cs inactive
Cc1cc(C)c2cc(C(=O)N3CCC(N4CCCCC4)CC3)[nH]c2c1	EBI2 antag 46 | EBI2 antag conf inactive | EBI2 agonist inactive | bGal cs inactive
COc1ccc(CCN2C(=NC(=O)CC(C)C)SC3CS(=O)(=O)CC32)cc1OC (stereo unspecified)	none
COc1ccccc1N1CCN(C(=O)/C=C/c2ccc(C)cc2)CC1	EBI2 antag 93.1 | EBI2 antag conf 84.8 | EBI2 agonist inactive | bGal cs inactive
Cc1ccc(C(=O)COC(=O)CCS(=O)(=O)c2ccccc2)cc1[N+](=O)[O-]	none
O=S(Cc1ccc(Cl)cc1)CC(O)COc1ccc(Cl)cc1 (stereo unspecified)	EBI2 antag 75.5 | EBI2 antag conf 60.1 | EBI2 agonist inactive | bGal cs inactive
CCOC(=O)C1CCN(C(=O)COc2ccc(Br)cc2C)CC1	none
Cc1ccnc(NC(=O)c2ccc(S(=O)(=O)N3CCCC3)cc2)c1	none
